According to ChEMBL document CHEMBL1150115, “Bioactive abietane and seco-abietane diterpenoids from Salvia prionitis” (J Nat Prod, 2002):
Converted amounts (≈) assume the structure as drawn. The source made the active and inactive calls. No cut-off for these calls is given here.

Tests used:
[1] = test system: SGC-7901; assay: Cytotoxicity against human SGC7901 cells after 48 hr by MTT assay; type: functional, cell-based
[2] = test system: MKN-28; assay: Cytotoxicity against human MKN28 cells after 48 hr by MTT assay; type: functional, cell-based
[3] = test system: HL-60; assay: Cytotoxicity against human HL60 cells after 48 hr by MTT assay; type: functional, cell-based
[4] = target: T1, DNA topoisomerase 1 (Mus musculus, UniProt Q04750); assay: Inhibition of topoisomerase 1 extracted from mouse EAC cells assessed as inhibition of Escherichia coli pBR322 relaxation; type: cell-free, Ehrlich
T1 sequence (Q04750 whole entry): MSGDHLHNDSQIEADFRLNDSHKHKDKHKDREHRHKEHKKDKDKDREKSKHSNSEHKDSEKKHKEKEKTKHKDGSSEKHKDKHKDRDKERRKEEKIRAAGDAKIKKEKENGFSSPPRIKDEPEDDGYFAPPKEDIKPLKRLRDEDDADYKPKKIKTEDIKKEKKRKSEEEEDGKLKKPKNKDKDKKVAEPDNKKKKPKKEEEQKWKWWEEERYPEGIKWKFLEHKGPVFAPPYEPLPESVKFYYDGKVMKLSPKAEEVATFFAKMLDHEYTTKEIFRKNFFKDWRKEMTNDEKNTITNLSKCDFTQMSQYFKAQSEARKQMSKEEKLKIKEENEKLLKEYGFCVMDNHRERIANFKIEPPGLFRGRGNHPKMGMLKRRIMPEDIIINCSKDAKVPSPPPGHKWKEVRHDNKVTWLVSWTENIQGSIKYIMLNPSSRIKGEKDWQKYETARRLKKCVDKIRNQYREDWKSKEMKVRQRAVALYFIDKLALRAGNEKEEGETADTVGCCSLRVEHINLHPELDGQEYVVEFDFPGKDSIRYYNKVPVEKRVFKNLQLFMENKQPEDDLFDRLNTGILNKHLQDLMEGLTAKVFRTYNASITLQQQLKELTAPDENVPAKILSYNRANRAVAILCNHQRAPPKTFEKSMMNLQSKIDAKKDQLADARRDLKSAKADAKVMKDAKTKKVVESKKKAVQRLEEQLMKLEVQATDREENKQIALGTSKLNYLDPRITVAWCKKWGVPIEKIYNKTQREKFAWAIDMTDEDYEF

[5] = test system: Micrococcus luteus; assay: Antibacterial activity against Micrococcus luteus after 18 hrs by microdilution assay; type: functional
Summary of the method: (§1)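 Broth microdilution in Mueller-Hinton broth, with cells at a set final CFU/mL density. Compounds dissolved in DMSO. Incubation at 37 °C for 18 h under aerobic conditions. Blank controls received a limited amount of DMSO under the same conditions. Read-out is MIC.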

[6] = test system: Staphylococcus aureus; assay: Antibacterial activity against Staphylococcus aureus after 18 hrs by microdilution assay; type: functional; summary of the method: as §1

Row | SMILES | Activity [1] | Activity [2] | Activity [3] | other results
1 | Cc1ccc2c(c1CCC(=O)C(C)(C)O)C(=O)C(=O)C(C(C)C)=C2 |  |  |  | IC50 ([1]; SGC-7901, 48 h): 200 nM; IC50 ([2]; MKN-28, 48 h): 300 nM; IC50 ([3]; HL-60, 48 h): 4600 nM
2 | Cc1ccc2cc(C(C)C)c(O)c3c2c1C(=O)OC3=O | inactive | inactive | inactive | 
3 | C=C(C)C1CCc2c(C)ccc3c2[C@]1(O)C(=O)C(C(C)C)=C3 (some centres not stated) | inactive | inactive | inactive | 
4 | Cc1ccc2c(c1CCCC(C)(C)O)C(=O)C(=O)C(C(C)C)=C2 |  |  |  | IC50 [4]: 800 nM
5 | CC(C)C1=CC(=O)C([C@@]2(C)CCCC(C)(C)[C@@H]2CC=O)=CC1=O |  |  |  | MIC [5]: 15 µM (≈ 4.75 µg/mL); MIC [6]: 20 µM (≈ 6.33 µg/mL)
